# Source: PubChem BioAssay (The Scripps Research Institute Molecular Screening Center)
# NS3 helicase inh = blocks Hepatitis C virus NS3 helicase unwinding. 290,000 tested, 0.56% active. inhibition, % at 10.9 µM. AID 1800. NS3 helicase DNA unwinding, Cy5 molecular beacon fluorescence;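 active = inhibition above the mean of all tested compounds plus 3 SD, set per campaign, cut at about 35% in these data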;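 note: 0% = DMSO wells and 100% = thioflavine S control wells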
#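 Assay system: hepatitis C virus NS3 helicase domain fragment enzyme. Also added: annealed dual-labelled DNA beacon duplex, ATP-started. Timing: 1 h reaction at 25 °C, ATP-initiated. Technique: Cy5 fluorescence at 0 and 60 min, beacon hairpin quenching. Evaluation: % inhibition of unwinding. Replication: one well per compound.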
# core dimer inh = HCV core protein dimerization inhibition. TR-FRET GST/Flag-core106 dimerization, 1536-well. inhibition, % at 5 µM. 300,000 tested, 0.33% active. AID 1899;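 active = inhibition above the mean of all tested compounds plus 3 SD, set per screening campaign, cut at about 45% in these data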
#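 System: GST/Flag-tagged HCV core106 proteins. Incubation: compound-protein-antibody incubation 4 h at 22.5 °C. Technique: HTRF with 340 nm excitation, 617/671 nm emission. Medium: KF-containing HEPES buffer, pH 7.45, DTT, CHAPS, BSA. Read-out: inhibition (%) from 671 over 617 nm ratio. Also added: Eu(K)-anti-GST 90 ng/mL plus XL665-anti-Flag 1 µg/mL.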
# EBNA-1 inh = blocks EBNA-1 binding to DNA | EBNA-1 DNA binding, fluorescence polarization | inhibition, % at 14.8 µM | 300,000 tested, 0.34% active | AID 1950; in the data active = inhibition above about 28%
# PP1 inh = blocks human PP1-alpha phosphatase, a PP5 counter-screen. inhibition, % at 6.7 µM. purified PP1alpha, OMFP fluorescence. 320,000 tested, 0.9% active. P62136;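 active = inhibition above the mean inhibition of all tested compounds plus 3 SD, computed separately for each screening campaign, cut at about 15% in these data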
# Target sequence (P62136 whole entry, looked up): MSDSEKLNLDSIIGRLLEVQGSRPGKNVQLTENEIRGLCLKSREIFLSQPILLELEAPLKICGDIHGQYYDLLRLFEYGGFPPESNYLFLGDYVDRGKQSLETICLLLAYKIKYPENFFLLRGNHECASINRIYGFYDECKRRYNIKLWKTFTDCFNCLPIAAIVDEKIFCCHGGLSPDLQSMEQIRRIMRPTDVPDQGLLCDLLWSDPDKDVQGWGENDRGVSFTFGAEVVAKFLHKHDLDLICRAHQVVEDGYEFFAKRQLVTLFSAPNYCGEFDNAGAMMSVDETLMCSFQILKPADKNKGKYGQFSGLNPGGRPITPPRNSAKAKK
# ZTA DNA inh = counter-screen for EBNA-1 inhibitors: inhibitors of Epstein-Barr virus ZTA; inhibition, % at 11 µM; AID 2234; 320,000 tested, 0.15% active; P03206; ZTA-DNA binding, fluorescence polarization; in the data active = inhibition above about 33%
# Target sequence (P03206 whole entry, looked up): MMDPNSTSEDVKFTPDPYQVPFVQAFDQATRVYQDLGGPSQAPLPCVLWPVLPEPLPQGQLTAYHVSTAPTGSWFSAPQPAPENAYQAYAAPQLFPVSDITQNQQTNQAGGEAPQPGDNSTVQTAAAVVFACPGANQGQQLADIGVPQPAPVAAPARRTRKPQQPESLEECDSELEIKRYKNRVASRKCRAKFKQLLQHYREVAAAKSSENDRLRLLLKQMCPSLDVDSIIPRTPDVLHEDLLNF
# NS3 hel confirm = confirmation of Hepatitis C virus NS3 helicase inhibitors; shares compounds with NS3 helicase inh; NS3 helicase DNA unwinding, Cy5 molecular beacon fluorescence; inhibition, % at 10.9 µM; 1,600 tested, 31% active;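 active = inhibition above the mean of all tested compounds plus 3 SD, cutoff set per campaign, cut at about 36% in these data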
# DNA FID counter = counter-screen for HCV NS3 helicase inhibitors: DNA intercalator displacement | shares compounds with NS3 helicase inh | DNA fluorescent intercalator displacement, fluorescence | inhibition, % at 7.9 µM | 1,600 tested, 4% active; in the data active = inhibition above about 37%;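 note: 0% = vehicle and 100% = reference compound; higher means more displacement of ethidium bromide from the DNA hairpin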
# FID counter DR = counter-screen for HCV NS3 helicase inhibitors: DNA intercalator displacement dose response | shares compounds with NS3 helicase inh | fluorescent intercalator displacement from DNA, fluorescence | IC50, µM | 120 tested, under 10 active | AID 2172; call rule not given here
# Numbers without * were called inactive; · = no result given; + = active, no number. An excerpt weighted towards active compounds, which were near 1.9% of everything screened.
SMILES,NS3 helicase inh,core dimer inh,EBNA-1 inh,PP1 inh,ZTA DNA inh,NS3 hel confirm,DNA FID counter,others
COc1ccc(/C=C2\SC(=Nc3ccccc3)NC2=O)cc1,0,·,·,·,·,·,·,
CCN(CC)CCN1C(=O)C(=O)/C(=C(/O)c2ccc(S(=O)(=O)N3CCOCC3)cc2)C1c1ccc(C(C)(C)C)cc1 (stereo not given),46*,-7,-3,5,-6,-6,-21,
O=C(N/N=C/c1cc(Cl)cc([N+](=O)[O-])c1O)c1ccc2c(c1)OCO2,52*,-32,-15,8,-12,-8,7,
COC(=O)[C@@]1(Cc2ccc(OC)cc2)[C@H]2c3cc(C(=O)N4CCCC4)n(C[C@H](O)CO)c3C[C@H]2CN1C(=O)c1ccccc1,·,4,9,-10,-9,·,·,
Cc1cc(/C=C2\C(=N)N3N=C(C(C)C)SC3=NC2=O)c(C)n1-c1ccccc1,51*,14,-10,0,-17,-1,2,
CC(CNc1ccccc1O)C(=O)O (stereo not given),14,-53,-15,2,-10,·,·,
N=C1/C(=C\c2ccc(SCc3ccco3)o2)C(=O)N=C2SC=NN12,53*,2,-6,5,3,63*,-1,
C[N+]1=C(/C=C/Nc2ccccc2Cl)C(C)(C)c2ccccc21,8,3,10,0,9,·,·,
CCNc1nc(-c2cc(C)n(Cc3ccco3)c2C)cs1,7,30,-7,8,-24,·,·,
O=C(O)CN1C(=O)/C(=C\C(Br)=C\c2ccccc2)SC1=S,38*,6,-14,2,5,72*,22,
COc1ccc(C(C)=O)c2c(O)cccc12,-4,3,-1,3,-3,·,·,
CCN(CC)c1ccc(C=Nc2ccc(N(C)C)cc2)c(O)c1,37*,-26,+,1,+,3,5,
O=C(NNC(=S)NC(=O)c1ccccc1)c1ccc([N+](=O)[O-])cc1,13,-9,14,8,-16,·,·,
O=C1CN(C(=O)N[C@@H](Cc2ccccc2)C(=O)N[C@@H](Cc2ccccc2)C(=O)O)c2ccccc2N1,36*,-3,-6,1,0,-23,-31,
CCN(CC)S(=O)(=O)c1ccc2c(c1)nc(CCC(=O)Nc1ccc3c(c1)OCO3)n2C,-1,21,4,6,14,·,·,
CSc1ccccc1OCc1cc(C(=O)N2CCC(Oc3cccnc3)CC2)no1,-13,5,3,4,-3,·,·,
Cc1cc(NC(=O)C(C)SCC(=O)N(C)CC(=O)Nc2ccc(F)cc2)no1 (stereo not given),·,0,6,-3,-2,·,·,
Cc1cccc(NC(=O)/C=C/c2cccs2)n1,67*,-5,-2,5,-1,-13,16,
CCN(CC)c1ccc(N=Cc2c(C)[nH]c3ccccc23)cc1,38*,-15,199*,2,188*,28,39*,
CC(C)N1C(=O)CC(Nc2ccc(N3CCOCC3)cc2)C1=O (stereo not given),39*,-1,-12,-3,10,-2,-5,
Nc1cccnc1Sc1cccc(Cl)c1,5,0,-6,-2,-6,·,·,
Cc1ccccc1NC(=O)Nc1ccc2c(c1)CCC2,-4,5,13,2,-2,·,·,
CN1CCN(CC(=O)N(C)c2nc(-c3ccccc3)cs2)CC1,49*,-12,-1,-1,-5,-2,22,
O=C(NC(=S)NNC(=O)c1ccccc1O)c1ccc([N+](=O)[O-])cc1,36*,-1,6,6,-8,-12,17,
CCCSc1nsc(SCCC)c1C#N,2,-2,-5,-1,1,·,·,
SMILES,NS3 helicase inh,core dimer inh,EBNA-1 inh,PP1 inh,ZTA DNA inh,NS3 hel confirm,DNA FID counter,others
COc1ccc(C(=O)c2coc3c2C(=O)C(=O)c2ccccc2-3)cc1,41*,-1,7,0,3,-8,-3,
O=C1CC(c2ccco2)CC(O)=C1C=Nc1cc(Cl)ccc1O (stereo not given),42*,14,5,5,4,1,13,
Cc1ccc(S(=O)(=O)N2CCCC2)cc1C(=O)N1CCN(Cc2ccccc2)CC1,-12,2,-1,-3,-1,·,·,
COc1ccc(C(=O)c2oc3nc(C)cc(C)c3c2N)cc1,-6,-6,-7,1,-7,·,·,
COc1cccc(C2C(C#N)=C(N)OC3=C2C(=O)CC(c2ccco2)C3)c1OCc1ccc(F)cc1 (stereo not given),39*,57*,1,10,1,64*,-3,FID counter DR=>79
CCN1CCN(Cc2ccc(NC(=O)c3cc(NC(=O)c4cc(-c5ccc(OC)cc5)n[nH]4)cc(OC)c3)cc2C(F)(F)F)CC1,·,-20,10,11,18,·,·,
COC1OC(COC(=O)c2ccccc2)C(OC(=O)c2ccccc2)C1OC(=O)c1ccccc1 (stereo not given),1,6,-5,2,-7,·,·,
COc1ccc(CCNC(=O)c2cc(-c3ccco3)nc3ccccc23)cc1,53*,65*,-3,1,3,7,-17,
O=C(c1ccco1)N1CCN(C(=O)c2[nH]ncc2[N+](=O)[O-])CC1,37*,3,-15,-5,0,-17,6,
O=C(N/N=C/c1cccn1-c1ccc([N+](=O)[O-])cc1)c1cccnc1,65*,19,-4,-2,6,1,-3,
Cc1c(C(=O)O)cccc1-c1ccc(/C=N/Nc2ccc(Br)cc2)o1,44*,-6,-8,5,-1,38*,2,
COc1cc(C(=S)N2CCOCC2)cc(OC)c1OC(=O)c1cccc(C)c1,-3,0,0,3,3,·,·,
CCOc1ccc(OCCCCN(C)C)cc1,49*,-2,15,1,-5,-7,15,
N#C/C(=C\c1cccs1)C(=O)c1ccccc1Cl,41*,-2,17,0,5,-26,7,
Cc1ccc(S(=O)(=O)N(Cc2ccc(Cl)cc2)c2ccccc2C(=O)O)cc1,36*,3,3,-5,-1,41*,-24,
O=C(N/N=C/c1ccncc1)c1ccc(COc2cccc3cccnc23)cc1,8,-7,-3,4,-11,·,·,
O=C(CN1CCOc2ccccc21)NC1CCCCCCC1,62*,-1,13,1,-2,-16,-27,
COc1ccc(NC2CCCN(C(=O)c3cc(C)nc4cc(F)ccc34)C2)cc1 (stereo not given),12,-6,-12,0,-4,·,·,
COC(=O)c1c(NC(=O)CCNCc2ccco2)sc2c1CCC2,-21,0,1,-3,-10,·,·,
CN(C)NC(=O)C12CCC(C)(C(=O)O1)C2(C)C (stereo not given),-1,-12,7,-2,-5,·,·,
COc1cccc(-n2c(SCc3cc(=O)oc4cc(O)c(O)cc34)nc3ccccc3c2=O)c1,86*,8,1,12,1,134*,1,FID counter DR=>79
Cc1cc(C)nc(N2N=C(c3ccccc3)CC2=O)n1,-1,-4,-6,-2,2,·,·,
OCCN1CCN(C(=S)Nc2cccc(C(F)(F)F)c2)CC1,-7,-2,-2,2,11,·,·,
